Test results reported in ChEMBL document CHEMBL1124216, “A novel class of potential central nervous system agents. 3-Phenyl-2-(1-piperazinyl)-5H-1-benzazepines” (1988).

Legend:
Format in all cases: functional
[1] = tested on: Mus musculus; assay: Antimaximal electroshock seizure (MES) activity in mice after peroral administration of 100 mg/kg of compound; 5/5; settings: route oral
[2] = tested on: Mus musculus; assay: Antireserpine activity (RES) of mice after peroral administration of 100 mg/kg of compound; No inhibition; settings: route oral
[3] = tested on: Mus musculus; assay: Antimaximal electroshock seizure (MES) activity in mice after peroral administration of 10 mg/kg of compound; 0/5; settings: route oral
[4] = tested on: Mus musculus; assay: Antitremorine activity(TRM) of mice after peroral administration of 100 mg/kg of compound; Moderate inhibition (51-71%); settings: route oral
[5] = tested on: Mus musculus; assay: Antiexploratory activity (EXPL) of mice determined by an antimex activity meter,100 mg/kg of dose was administered perorally; No inhibition
[6] = tested on: Mus musculus; assay: Antimaximal electroshock seizure (MES) activity in mice after peroral administration of 100 mg/kg of compound; 0/5; settings: route oral
[7] = tested on: Mus musculus; assay: Antitremorine activity(TRM) of mice after peroral administration of 100 mg/kg of compound; Slight inhibition (31-50%); settings: route oral
[8] = tested on: Mus musculus; assay: Antireserpine activity (RES) of mice after peroral administration of 50 mg/kg of compound; No inhibition; settings: route oral
[9] = tested on: Mus musculus; assay: Antiexploratory activity (EXPL) of mice determined by an antimex activity meter, 50 mg/kg of dose was administered perorally; No inhibition; settings: route oral
[10] = tested on: Mus musculus; assay: Antireserpine activity (RES) of mice after peroral administration of 100 mg/kg of compound; Slight inhibition (31-50%); settings: route oral
[11] = tested on: Mus musculus; assay: Antitremorine activity(TRM) of mice after peroral administration of 100 mg/kg of compound; No inhibition; settings: route oral
[12] = tested on: Mus musculus; assay: Antiexploratory activity (EXPL) of mice determined by an antimex activity meter, 100 mg/kg of dose was administered perorally; Slight inhibition (31-50%); settings: route oral
[13] = tested on: Mus musculus; assay: Antimaximal electroshock seizure activity was determined in mice when administered perorally; settings: po
[14] = tested on: Mus musculus; assay: Antipentylene tetrazole activity was determined in mice when administered perorally; settings: po
Summary of the method: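 Groups of five male Std-ddY mice received compound orally in 0.5% tragacanth, then pentylenetetrazole 175 mg/kg ip. Blockade of the tonic extensor component scored as anticonvulsant. ED50 was the dose protecting 50% of animals (Litchfield-Wilcoxon).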

[15] = tested on: Mus musculus; assay: Antiexploratory activity (EXPL) of mice determined by an antimex activity meter, 100 mg/kg of dose was administered perorally; Moderate inhibition (51-71%); settings: route oral

SMILES: CCc1ccc2c(c1)CC=C(c1ccccc1)C(N1CCN(C(C)C)CC1)=N2.O=C(O)/C=C/C(=O)O
- Activity [1]: 5
- inhibition in vivo at 100 mg/kg [2]: < 30%
- Activity [3]: 0
- inhibition in vivo at 100 mg/kg [4]: 51%
- Inhibition [5]: <30%

SMILES: CCCN1CCN(C2=Nc3ccc(CC)cc3CC=C2c2ccccc2)CC1.O=C(O)/C=C/C(=O)O
- inhibition in vivo at 100 mg/kg [2]: < 30%
- Activity [6]: 0
- inhibition in vivo at 100 mg/kg [7]: 31%
- Inhibition [5]: <30%

SMILES: OCCN1CCN(C2=Nc3ccccc3CC=C2c2ccc(O)cc2)CC1
- inhibition in vivo at 50 mg/kg [8]: < 30%
- inhibition in vivo at 50 mg/kg [9]: < 30%

SMILES: Clc1ccc2c(c1)N=C(N1CCNCC1)C(c1ccccc1)=CC2.O=C(O)/C=C/C(=O)O
- inhibition in vivo at 100 mg/kg [10]: 31%
- Activity [6]: 0
- inhibition in vivo at 100 mg/kg [11]: < 30%
- inhibition in vivo at 100 mg/kg [12]: 31%

SMILES: OC1(c2ccc(Cl)cc2)CCN(C2=Nc3ccccc3CC=C2c2ccccc2)CC1
- inhibition in vivo at 100 mg/kg [2]: < 30%
- Activity [6]: 0
- inhibition in vivo at 100 mg/kg [11]: < 30%
- inhibition in vivo at 100 mg/kg [12]: 31%

SMILES: CCCCN1CCN(C2=Nc3ccc(CC)cc3CC=C2c2ccccc2)CC1.O=C(O)/C=C/C(=O)O
- inhibition in vivo at 100 mg/kg [2]: < 30%
- Activity [6]: 0
- inhibition in vivo at 100 mg/kg [7]: 31%
- Inhibition [5]: <30%

SMILES: CN1CCN(C2=Nc3ccccc3CC=C2c2ccc(C(F)(F)F)cc2)CC1
- inhibition in vivo at 50 mg/kg [8]: < 30%
- inhibition in vivo at 50 mg/kg [9]: < 30%

SMILES: CN1CCN(C2=Nc3ccc(F)cc3CC=C2c2ccccc2)CC1.Cl.Cl
- inhibition in vivo at 100 mg/kg [2]: < 30%
- Activity [6]: 0
- inhibition in vivo at 100 mg/kg [11]: < 30%
- inhibition in vivo at 100 mg/kg [12]: 31%
- ED50 [13]: > 500 mg/kg
- ED50 [14]: > 200 mg/kg

SMILES: CN1CCN(C2=Nc3ccccc3CC=C2c2ccccc2)CC1.Cl.Cl
- inhibition in vivo at 100 mg/kg [15]: 51%
- inhibition in vivo at 100 mg/kg [10]: 31%
- Activity [6]: 0
- inhibition in vivo at 100 mg/kg [11]: < 30%
- ED50 [13]: > 100 mg/kg

SMILES: CCc1ccc2c(c1)CC=C(c1ccccc1)C(N1CCN(C)CC1)=N2.Cl.Cl
- Activity [1]: 5
- inhibition in vivo at 100 mg/kg [2]: < 30%
- Activity [3]: 0
- inhibition in vivo at 100 mg/kg [4]: 51%

SMILES: CN1CCN(C2=Nc3ccccc3CC=C2c2ccc(Cl)cc2)CC1.Cl.Cl
- inhibition in vivo at 100 mg/kg [2]: < 30%
- Activity [6]: 0
- inhibition in vivo at 100 mg/kg [7]: 31%
- inhibition in vivo at 100 mg/kg [12]: 31%

SMILES: CCN1CCN(C2=Nc3ccccc3CC=C2c2ccc(Cl)cc2)CC1.Cl.Cl
- inhibition in vivo at 100 mg/kg [15]: 51%
- inhibition in vivo at 100 mg/kg [2]: < 30%
- Activity [6]: 0
- inhibition in vivo at 100 mg/kg [11]: < 30%

SMILES: CN1CCN(C2=Nc3cc(Cl)ccc3CC=C2c2ccc(Cl)cc2)CC1.Cl.Cl
- inhibition in vivo at 100 mg/kg [15]: 51%
- inhibition in vivo at 100 mg/kg [2]: < 30%
- Activity [6]: 0
- inhibition in vivo at 100 mg/kg [11]: < 30%

SMILES: Cl.OC1(c2ccc(Cl)cc2)CCN(C2=Nc3ccc(Br)cc3CC=C2c2ccccc2)CC1
- inhibition in vivo at 100 mg/kg [2]: < 30%
- Activity [6]: 0
- inhibition in vivo at 100 mg/kg [11]: < 30%
- Inhibition [5]: <30%

SMILES: CCc1ccc2c(c1)CC=C(c1ccccc1)C(N1CCN(CC)CC1)=N2.Cl.Cl
- Activity [1]: 5
- inhibition in vivo at 100 mg/kg [2]: < 30%
- Activity [3]: 0
- inhibition in vivo at 100 mg/kg [4]: 51%
- inhibition in vivo at 100 mg/kg [12]: 31%

SMILES: OCCN1CCN(C2=Nc3ccccc3CC=C2c2ccc(C(F)(F)F)cc2)CC1
- inhibition in vivo at 50 mg/kg [8]: < 30%
- inhibition in vivo at 50 mg/kg [9]: < 30%

SMILES: Cl.Cl.OCCN1CCN(C2=Nc3ccccc3CC=C2c2ccccc2Cl)CC1
- inhibition in vivo at 100 mg/kg [15]: 51%
- inhibition in vivo at 100 mg/kg [2]: < 30%
- Activity [6]: 0
- inhibition in vivo at 100 mg/kg [7]: 31%

SMILES: C1=C(c2ccccc2)C(N2CCCCC2)=Nc2ccccc2C1.Cl.Cl
- inhibition in vivo at 100 mg/kg [2]: < 30%
- Activity [6]: 0
- inhibition in vivo at 100 mg/kg [11]: < 30%
- inhibition in vivo at 100 mg/kg [12]: 31%

SMILES: CCN1CCN(C2=Nc3ccc(F)cc3CC=C2c2ccccc2)CC1.Cl.Cl
- inhibition in vivo at 100 mg/kg [15]: 51%
- inhibition in vivo at 100 mg/kg [2]: < 30%
- Activity [6]: 0
- inhibition in vivo at 100 mg/kg [11]: < 30%
- ED50 [13]: > 500 mg/kg
- ED50 [14]: > 100 mg/kg

SMILES: CCN1CCN(C2=Nc3ccccc3CC=C2c2ccc(C(F)(F)F)cc2)CC1
- inhibition in vivo at 50 mg/kg [8]: < 30%
- inhibition in vivo at 50 mg/kg [9]: < 30%
